Data from ChEMBL document CHEMBL1955834, “Disparate SAR data of griseofulvin analogues for the dermatophytes Trichophyton mentagrophytes, T. rubrum, and MDA-MB-231 cancer cells” (J Med Chem, 2012).
Calls of active or inactive are those of the source. The rule behind the calls is not given here.

What was measured:
MDA-MB-231 [1] = test: Cytotoxicity against human MDA-MB-231 cells assessed as cell viability after 48 hrs by MTT assay; assay type: functional, cell-based; conditions: MDA-MB-231, 48 h
In short: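 MDA-MB-231 cells were grown in L-15 with 10% FCS at 37 °C and seeded at (2-3) × 10^4 per well. Exposure was 24 and/or 48 h, then MTT for at least 4 h, with absorbance read at 570/630 nm. Each condition had at least 3 replicates, reported as mean ± SD of a representative experiment repeated at least three times.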

[2] = Drug degradation in phosphate buffered saline at pH 7.4 assessed as compound hydrolysis after 48 hrs; assay type: physicochemical; conditions: read-out: Drug degradation
In short: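 Oximes were held in PBS at pH 7.4 for 48 h, and hydrolysis to the parent ketones was monitored.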

[3] = tested on: Trichophyton mentagrophytes; test: Antifungal activity against Trichophyton mentagrophytes IBT 2724 after 7 days by micro broth dilution method; assay type: functional, organism-based; conditions: IBT 2724, 168 h
In short: (§1)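 T. mentagrophytes IBT2724 was tested by broth microdilution using an 8-fold dilution series of 10 concentrations from 50 μM down to 0.4 μM, with 1% DMSO. The inoculum was prepared per CLSI M38-A2, adjusted to OD530 0.90–1.5 and diluted 50-fold in RPMI/MOPS at pH 7.00. Plates ran 7 days at 37 °C with an OD read-out. IC50 came from a variable-slope sigmoidal fit.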

Trichophyton rubrum [4] = test: Antifungal activity against Trichophyton rubrum IBT 29284 after 7 days by micro broth dilution method; assay type: functional, organism-based; conditions: IBT 29284, 168 h
In short: (§2)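 T. rubrum IBT29284 was tested by broth microdilution using a 4-fold dilution series of 10 concentrations from 50 μM down to 0.2 μM, with 1% DMSO. The inoculum followed CLSI M38-A2, set to OD530 0.90–1.5 and diluted 50-fold in RPMI/MOPS at pH 7.00. Incubation was 7 days at 37 °C, read by OD. IC50 came from a variable-slope sigmoidal fit.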

V79 = test: Cytotoxicity against Chinese hamster V79 cells; assay type: functional, cell-based; conditions: Cricetulus griseus
[5] = tested on: Trichophyton mentagrophytes; test: Antifungal activity against Trichophyton mentagrophytes IBT 2724 at 50 uM after 7 days by micro broth dilution method; assay type: functional; in short: as §1
MDA-MB-231 [6] = test: Ratio of griseofulvin IC50 to compound IC50 for human MDA-MB-231 cells; assay type: functional
Trichophyton rubrum [7] = test: Antifungal activity against Trichophyton rubrum IBT 29284 at 50 uM after 7 days by micro broth dilution method; assay type: functional; in short: as §2
HeLa = test: Cytotoxicity against human HeLa cells; assay type: functional, cell-based
[8] = Cytotoxicity against human SCC114 cells by phenotype-based spindle multipolarity assay; assay type: functional, cell-based

Row | degraded at 48 h [2] | IC50 [3] | IC50 (Trichophyton rubrum [4]) | SMILES | IC50 (MDA-MB-231 [1]) | IC50 (V79) | inhibition [5] | Ratio IC50 (MDA-MB-231 [6]) | inhibition (Trichophyton rubrum [7]) | IC50 (HeLa) | IC50 [8]
1 | < 5% | 0.19 µM | 1.3 µM | COC1=C/C(=N\O)C[C@@H](C)[C@]12Oc1c(Cl)c(OC)cc(OC)c1C2=O | 12 µM | – | – | – | – | – | –
2 | – | 0.05 µM | 0.62 µM | CCCOC1=CC(=O)C[C@@H](C)[C@]12Oc1c(Cl)c(OC)cc(OC)c1C2=O | 16 µM | 0.7 µM | – | – | – | – | –
3 | – | – | – | COC(=O)C1=CC(=O)C=C(OC)[C@]12Oc1c(Cl)c(C)c(Cl)c(O)c1C2=O | 9.9 µM | – | inactive | 2 | inactive | – | –
4 | – | 0.058 µM | 0.38 µM | COC1=CC(=O)C[C@@H](C)[C@]12Oc1c(Cl)c(OC)cc(OC)c1C2=O [GRISEOFULVIN] | 18 µM | 8 µM | – | – | – | 25 µM | 20 µM
5 | < 5% | 0.3 µM | 7.9 µM | COc1cc(OC)c2c(c1Cl)O[C@]1(C2=O)C(OCc2ccccc2)=C/C(=N\O)C[C@H]1C | 1.4 µM | – | – | – | – | – | –
6 | – | – | – | COc1cc(OC)c2c(c1Cl)O[C@]1(C2=O)C(OCc2ccc(COC3=CC(=O)C[C@@H](C)[C@]34Oc3c(Cl)c(OC)cc(OC)c3C4=O)cc2)=CC(=O)C[C@H]1C | 8.5 µM | – | inactive | 2 | inactive | – | –
